Assay results of several laboratories.
Compare with care: the assays were run in different laboratories.
Target: Serine/threonine-protein kinase 35 (STK35, Homo sapiens, UniProt Q8TDR2)

NS(=O)(=O)c1cc(NC(=O)C2(c3ccccc3Cl)CC2)ccc1Oc1cccc(Cl)c1
remaining binding (cell-free assay; competition with immobilised ligand; 1 µM): 94%

Nc1ncc2c(n1)-c1c([nH]c3ccc(C#CC4CC4)cc13)CCCC2
remaining binding (binding; competition with immobilised ligand; 1 µM): 100%

CN1CCN(c2cnc3c(C4CCN(C(=O)c5ccc(OC(F)(F)F)cc5N)CC4)ncnc3c2)CC1
remaining binding (cell-free assay; competition with immobilised ligand; 1 µM): 100%

CN(C)c1ncc(F)c(-c2cnn3ncccc23)n1
remaining binding (binding; 1 µM): 100%

O=C(c1ccc(Nc2ncc(Cl)c(-c3cc4ccccc4s3)n2)cc1)N1CCC(N2CCCC2)CC1
remaining binding (binding; competition with immobilised ligand; 1 µM): 67%

F[C@@H]1CCN(c2nccc(-c3cnn4ncccc34)n2)C1
remaining binding (binding; 1 µM): 100%

CN(C(=O)c1ccccc1)c1cc(N(C)c2ccc3c(c2)CCc2ccc(C(=O)NCCN4CCOCC4)cc2C3=O)ccc1F
remaining binding (cell-free assay; competition with immobilised ligand; 1 µM): 100%

C[C@@H]1CCN(c2nccc(-c3cnn4ncccc34)n2)C1
remaining binding (binding; 1 µM): 72%

CNC(=O)[C@@H]1CC[C@@H](n2c(-c3ccc4cnccc4c3)nc3ccc(C(=O)NCc4cccc(C(N)=O)c4)cc32)C1
remaining binding (binding; competition with immobilised ligand; 1 µM): 98%

CC1=C(C#N)[C@@H](c2ccc3[nH]nc(C)c3c2)C(C#N)=C(c2ccc(Cl)cc2)N1
remaining binding (cell-free assay; competition with immobilised ligand; 1 µM): 100%

c1cnn2ncc(-c3ccnc(N4CCC45COC5)n3)c2c1
remaining binding (binding; 1 µM): 100%

O=C(c1ccc(Nc2nccc(-c3cc4ccccc4s3)n2)cc1)N1CCC(N2CCCC2)CC1
remaining binding (binding; competition with immobilised ligand; 1 µM): 100%

COc1cnc(Nc2cccc(S(N)(=O)=O)c2)nc1N1CCN(c2ccccc2)CC1
remaining binding (binding; competition with immobilised ligand; 1 µM): 100%

COc1cc(-c2cn(C3CCc4c(F)cccc4N(CC(F)(F)F)C3=O)nn2)ccc1-n1cnc(C)c1 (stereo not shown)
remaining binding (cell-free assay; competition with immobilised ligand; 1 µM): 100%

CN(C)c1nccc(-c2cnn3ncccc23)n1
remaining binding (binding; 1 µM): 100%

Cn1nc(C(F)(F)F)cc1-c1cnc(N2CCc3cc(S(=O)(=O)Nc4c(F)cc(Cl)cc4F)cc(N4CCCC4=O)c32)nc1
remaining binding (cell-free assay; competition with immobilised ligand; 1 µM): 100%

Cc1cnc(Nc2ccc(C(=O)N3CCC(N4CCCC4)CC3)cc2)nc1-c1cc2ccccc2s1
remaining binding (binding; competition with immobilised ligand; 1 µM): 79%

CN(C)c1nccc(-c2cnc3ncccn23)n1
remaining binding (binding; 1 µM): 100%

O=C(Nc1c[nH]nc1C(=O)NC1CCNCC1)c1cc(F)cc(F)c1
remaining binding (binding; competition with immobilised ligand; 1 µM): 100%

Cc1c[nH]c2nccc(Oc3c(F)cc(Nc4cc(Cl)nc(N)n4)cc3F)c12
remaining binding (cell-free assay; competition with immobilised ligand; 0.1 µM): 94%

N[C@@H]1CCN(c2nccc(-c3cnn4ncccc34)n2)C1
remaining binding (binding; 1 µM): 100%

COc1ncc2cc3ccccc3nc2c1C#N
remaining binding (cell-free assay; competition with immobilised ligand; 5 µM): 98%
